Results on 18 compounds are retold here after ChEMBL document CHEMBL3085704, “Methyl-thiazoles: a novel mode of inhibition with the potential to develop novel inhibitors targeting InhA in Mycobacterium tuberculosis” (J Med Chem, 2013).

Converted amounts (≈) assume the structure as drawn.

One series deals with T1, Adenosine receptor A1 (Homo sapiens, UniProt P30542).
T1 sequence (P30542 whole entry): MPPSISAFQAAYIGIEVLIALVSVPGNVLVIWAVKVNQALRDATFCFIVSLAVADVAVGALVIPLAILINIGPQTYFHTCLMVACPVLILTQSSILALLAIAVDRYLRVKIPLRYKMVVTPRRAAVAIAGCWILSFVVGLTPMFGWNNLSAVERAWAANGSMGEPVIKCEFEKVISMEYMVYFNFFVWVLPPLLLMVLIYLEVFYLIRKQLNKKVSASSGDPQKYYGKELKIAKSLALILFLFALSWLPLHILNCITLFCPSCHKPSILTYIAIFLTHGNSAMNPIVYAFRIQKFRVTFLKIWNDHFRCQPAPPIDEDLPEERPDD
The series can be described thus: Inhibition of adenosine A1 receptor (unknown origin).

The target of series [1] is 5-hydroxytryptamine receptor 2B (Homo sapiens, UniProt P41595). The series can be described thus: Inhibition of 5HT2B receptor (unknown origin).
For another series, the target named is Phosphodiesterase 4 (Homo sapiens, UniProt P27815+Q08499+Q07343+Q08493). The series can be described thus: Inhibition of PDE4 (unknown origin). In kind it is protein assay.
In the next series the target is Cytochrome P450 3A4 (Homo sapiens, UniProt P08684). The experiment in a line: Inhibition of CYP3A4 (unknown origin). The format is ADME.
A short description of series [2]: Fraction unbound in plasma (unknown origin). In kind it is ADME, cell-free.
Series [3] can be described thus: Aqueous solubility of the compound. In kind it is physicochemical. To be noted: buffer.
Series [4] can be described thus: Cytotoxicity against human A549 cells assessed as growth inhibition after 7 days by Alamar Blue assay. In kind it is cell-based. To be noted: read-out: MIC. A general note: Resazurin is reduced to fluorescent resorufin, in cell work by metabolically active cells.
Series [5] deals with T2, Enoyl-[acyl-carrier-protein] reductase [NADH] (Mycobacterium tuberculosis, UniProt P9WGR1).
T2 sequence (P9WGR1 whole entry): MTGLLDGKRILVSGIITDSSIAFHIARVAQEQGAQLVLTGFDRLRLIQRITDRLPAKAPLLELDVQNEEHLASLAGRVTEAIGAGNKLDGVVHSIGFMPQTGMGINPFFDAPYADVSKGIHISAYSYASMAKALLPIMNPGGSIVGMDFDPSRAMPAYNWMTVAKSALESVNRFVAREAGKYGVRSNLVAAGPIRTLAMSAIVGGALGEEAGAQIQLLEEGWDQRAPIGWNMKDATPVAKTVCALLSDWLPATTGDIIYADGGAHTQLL
The series can be described thus: Inhibition of Mycobacterium tuberculosis full length inhA expressed in Escherichia coli BL21 preincubated for 15 mins by fluorescence based assay in presence of NADH.

Series [6] deals with Mycobacterium tuberculosis. The series can be described thus: Antimycobacterial activity against Mycobacterium tuberculosis H37Rv ATCC 27294 assessed as parasite growth inhibition after 7 days by Alamar Blue assay. To be noted: H37Rv ATCC 27294, 168 h. In kind it is functional.
Series [7] concerns the target T2, Enoyl-[acyl-carrier-protein] reductase [NADH]. The experiment in a line: Binding affinity to Mycobacterium tuberculosis NADH-bound form of full length inhA (1 to 255) by SPR assay. For orientation: Surface plasmon resonance follows binding to a sensor surface in real time, without labels.
Series [8] shares this target. The series can be described thus: Binding affinity to Mycobacterium tuberculosis NADH-bound form full length inhA (1 to 255) by isothermal titration calorimetry assay. Put shortly: (§1)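 InhA titrated with compound by isothermal titration calorimetry, either as apo enzyme or pre-bound to NADH or NAD+ cofactor. No enoyl-ACP substrate was present. ITC data were used mainly to derive Kd and binding stoichiometry.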
(Isothermal titration calorimetry measures the heat released or taken up as one component is titrated into another.)

The target is the same in series [9]. The series can be described thus: Binding affinity to Mycobacterium tuberculosis NAD+-bound form of full length inhA (1 to 255) by isothermal titration calorimetry assay. Put shortly:
as §1

The target of series [10] is T3, Enoyl-[acyl-carrier-protein] reductase [NADH] (Mycobacterium tuberculosis) (UniProt P9WGR1).
T3 sequence (whole entry): T2 sequence (P9WGR1 whole entry)
The following applies: 50 uM.

In series [11] the target is T3, Enoyl-[acyl-carrier-protein] reductase [NADH] (Mycobacterium tuberculosis). To be noted: 50 uM. The source holds these as a separate data set.
For series [12] the target is unchanged.
The target is the same in series [13]. This is another data set of the same source.
For series [14] the target is unchanged. The source holds these as a separate data set.
The test system of series [15] is Mycobacterium tuberculosis. The series can be described thus: Antitubercular activity against Mycobacterium tuberculosis. In kind it is functional.
In series [16] the target is T2, Enoyl-[acyl-carrier-protein] reductase [NADH]. The experiment in a line: Inhibition of wild type Mycobacterium tuberculosis inhA.
Series [17] has as its target T4, Adenosine receptor A1 (Homo sapiens) (UniProt P30542).
T4 sequence (whole entry): T1 sequence (P30542 whole entry)
The series can be described thus: Inhibition of adenosine A1 receptor (unknown origin) at 30 uM.

Series [18] deals with T5, Adenosine receptor A3 (Homo sapiens) (UniProt P0DMS8).
T5 sequence (whole entry): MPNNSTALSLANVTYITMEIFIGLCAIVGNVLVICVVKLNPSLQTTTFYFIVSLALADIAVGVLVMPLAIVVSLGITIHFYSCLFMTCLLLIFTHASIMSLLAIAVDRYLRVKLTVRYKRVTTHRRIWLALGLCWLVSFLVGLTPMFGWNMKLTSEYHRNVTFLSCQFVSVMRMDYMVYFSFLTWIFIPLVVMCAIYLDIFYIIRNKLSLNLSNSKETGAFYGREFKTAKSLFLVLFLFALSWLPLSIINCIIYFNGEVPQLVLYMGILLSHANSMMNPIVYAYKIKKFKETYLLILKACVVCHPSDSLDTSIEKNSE
The series can be described thus: Inhibition of adenosine A3 receptor (unknown origin) at 30 uM.

The species named for another series is Homo sapiens. The series can be described thus: Inhibition of angiotensin receptor (unknown origin) at 30 uM.

Sequence of Cytochrome P450 3A4 (P08684 whole entry): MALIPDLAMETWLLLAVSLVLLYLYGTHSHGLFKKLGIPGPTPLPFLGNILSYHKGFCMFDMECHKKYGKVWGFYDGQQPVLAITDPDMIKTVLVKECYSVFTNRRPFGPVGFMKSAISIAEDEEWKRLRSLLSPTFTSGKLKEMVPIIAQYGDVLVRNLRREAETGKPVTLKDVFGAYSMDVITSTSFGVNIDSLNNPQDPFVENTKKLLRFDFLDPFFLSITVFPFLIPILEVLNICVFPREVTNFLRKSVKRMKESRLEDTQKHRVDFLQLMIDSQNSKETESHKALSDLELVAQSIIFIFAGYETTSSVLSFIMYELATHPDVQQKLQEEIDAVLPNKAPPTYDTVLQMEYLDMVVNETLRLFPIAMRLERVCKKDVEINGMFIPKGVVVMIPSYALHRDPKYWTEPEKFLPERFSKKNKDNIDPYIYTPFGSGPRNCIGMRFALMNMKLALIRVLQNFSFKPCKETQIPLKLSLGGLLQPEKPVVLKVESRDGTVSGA
Sequence of 5-hydroxytryptamine receptor 2B (P41595 whole entry): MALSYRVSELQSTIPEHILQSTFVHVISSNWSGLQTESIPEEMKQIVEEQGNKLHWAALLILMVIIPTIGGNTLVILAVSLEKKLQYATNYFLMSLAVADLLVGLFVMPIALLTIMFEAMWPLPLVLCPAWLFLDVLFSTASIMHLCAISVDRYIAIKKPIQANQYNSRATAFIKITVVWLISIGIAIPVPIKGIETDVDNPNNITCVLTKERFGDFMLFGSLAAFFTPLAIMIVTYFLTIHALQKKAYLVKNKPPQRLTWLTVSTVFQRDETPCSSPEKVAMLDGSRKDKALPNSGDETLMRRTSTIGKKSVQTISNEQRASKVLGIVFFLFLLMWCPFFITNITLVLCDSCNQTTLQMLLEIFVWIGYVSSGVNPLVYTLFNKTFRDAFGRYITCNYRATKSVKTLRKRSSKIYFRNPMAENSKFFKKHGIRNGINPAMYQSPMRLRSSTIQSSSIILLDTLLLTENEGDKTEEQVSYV

The term IC50 denotes the concentration that inhibits the measured activity by half. The term fraction unbound denotes the share of the substance not bound to proteins or other matrix. Low readings indicate extensive binding, high ones weak binding. One may read the solubility as how much of the substance goes into solution per volume. In general, MIC refers to the lowest concentration that inhibits growth of the organism. In the case of `Cc1csc(C(C)(O)c2nnc(NC(=O)Cc3c(F)cccc3F)s2)n1` (racemic), the IC50 against Adenosine receptor A1 was 21 µM; in [1], 64 µM; on Phosphodiesterase 4 it was 23 µM; at Cytochrome P450 3A4, greater than 50 µM; in series [5], 0.2 µM. In [2], this compound had a fraction unbound of 0.019. In series [3], this compound showed a solubility of 26 µM (≈ 10.3 µg/mL). For the same compound, the MCC at 168 h in series [4] was greater than 100 µM. Also, in [6], the MIC amounted to 3.75 µM.

For orientation: Kd means the equilibrium constant for the complex coming apart. One may read the ΔTm as the change in melting temperature against a reference sample. `Cc1csc([C@](C)(O)c2nnc(Nc3ccn(Cc4c(F)cccc4F)n3)s2)n1`: the results for the IC50 (against Cytochrome P450 3A4; in series [5]) were 1.9 µM and 0.003 µM, respectively. The compound further came in with a fraction unbound in [2] of 0.034. This compound showed a solubility in series [3] of 208 µM (≈ 90.4 µg/mL). In addition, in [4], the MCC at 168 h turned out to be 78 µM. Moreover, the values for the Kd in series [7], in series [8] and in series [9] were 0.0115 µM, 0.0137 µM and 9.3 µM, respectively. In addition, in series [6], the MIC came out at 0.19 µM. In addition, the figures for the ΔTm in series [10] and in series [11] were 69.3 °C and 55 °C, respectively. In addition, the Tm in series [12] turned out to be 56.5 °C; in [13], 55.2 °C; in [14], 54.2 °C.

In [15], `Oc1cc(Cl)ccc1Oc1ccc(Cl)cc1Cl` [TRICLOSAN] displayed an MIC of 64 µM (≈ 18.5 µg/mL).

With `COC(=O)c1cnc2ccc(C#N)cc2c1NCCCc1ccccc1`, the IC50 in [5] came out at 0.02 µM. In addition, the MIC in [6] was greater than 64 µM.

Consider `Cc1csc(C(C)(O)c2nnc(Nc3cccc(Cc4c(F)cccc4F)n3)s2)n1` (racemic), for which the IC50 in series [5] is less than 0.002 µM. The MIC in [6] was 3.13 µM.

Consider `CCCCCCc1ccc(Oc2ccccc2C)c(O)c1`, for which the IC50 in series [16] stood at 0.022 µM.

For `Cc1csc(C(C)(O)c2nnc(Nc3cc(C4CC4)n(Cc4c(F)cccc4F)n3)s2)n1` (racemic), in series [5], the IC50 is 0.97 µM. Besides, the MIC in series [6] is greater than 12.5 µM.

Take `Cc1csc(C(C)(O)c2nnc(Nc3ccn(Cc4c(F)cccc4F)n3)s2)n1` (racemic): in [5], the IC50 stood at 0.004 µM. Further, the MIC in series [6] came out at 0.5 µM.

Regarding `NNC(=O)c1ccncc1` [ISONIAZID], the values for the MIC in series [6] and in [15] were 0.03 µg/mL and 0.05 µM (≈ 0.00686 µg/mL), respectively.

As to `Cc1csc(C(C)(O)c2nnc(Nc3nccc(Cc4c(F)cccc4F)n3)s2)n1` (racemic), the IC50 in [5] was less than 0.002 µM. For the same compound, the MIC in series [6] is 12.5 µM.

As for `Cc1csc(C(C)(O)c2nnc(Nc3cnn(Cc4c(F)cccc4F)c3)s2)n1` (racemic), the IC50 in [5] was 0.234 µM. Besides, in series [6], the MIC was determined as 7.5 µM.

A word on the inhibition: it is how much of the control response was suppressed. Low readings indicate a response near the control, high ones a response far below the control. Regarding `Cc1csc(C(C)(O)c2nnc(Nc3ncn(Cc4c(F)cccc4F)n3)s2)n1` (racemic), the values for the inhibition (in series [17]; in series [18]; in the series listed under Homo sapiens) were 63%, 70% and 69%, respectively. Also, the IC50 against Cytochrome P450 3A4 was 48 µM; in series [5], 0.03 µM. For the same compound, in series [2], the fraction unbound was 0.143. For the same compound, the solubility in series [3] was found to be 69 µM (≈ 30 µg/mL). For the same compound, the MCC at 168 h in [4] was greater than 100 µM. In addition, the MIC in series [6] was 0.391 µM.

`Cc1csc(C(C)(O)c2nnc(NCC3CN(Cc4c(F)cccc4F)C(=O)O3)s2)n1` (racemic): in series [5], the IC50 came to 0.4 µM. Further, the MIC in series [6] was greater than 100 µM.

As for `CO[C@H]1/C=C/O[C@@]2(C)Oc3c(C)c(O)c4c(O)c(c(/C=N/N5CCN(C)CC5)c(O)c4c3C2=O)NC(=O)/C(C)=C\C=C\[C@H](C)[C@H](O)[C@@H](C)[C@@H](O)[C@@H](C)[C@H](OC(C)=O)[C@@H]1C` [RIFAMPIN], the MIC in series [6] was determined as 0.007 µg/mL.

Consider `COc1c(N2C[C@@H]3CCCN[C@@H]3C2)c(F)cc2c(=O)c(C(=O)O)cn(C3CC3)c12` [MOXIFLOXACIN], for which the MIC in series [6] turned out to be 0.12 µg/mL.

In [15], `CC/C(C)=C1\OC(=O)[C@H](C)[C@H](O)[C@H](Cc2cccnc2)NC(=O)[C@@H](NC(=O)c2ncccc2O)[C@@H](C)OC1=O` [PYRIDOMYCIN] returned an MIC of 0.57 µM (≈ 0.308 µg/mL).

Consider `Cc1csc(C(C)(O)c2nnc(NC(=O)c3ccn(Cc4c(F)cccc4F)n3)s2)n1` (racemic), for which the concentration for half-maximal inhibition (IC50) in [5] worked out at 34 µM. The MIC in series [6] is greater than 100 µM.

With `O=C1CC(c2nc3ccccc3n2Cc2ccccc2)CN1C1CCCCC1` (configuration not stated), the IC50 in series [5] came out at 1 µM. The MIC in series [6] is greater than 64 µM.
